Measurements taken from article PMC4161282 (Bioconjugate chemistry, 2013).
Values after ≈ are worked out from the molar mass of the structure shown. Values joined by “and” are separate entries in the source; they are usually repeats but may differ in a detail not shown here. Equal values may be shown once.

Key:
[1] = Effect of catalyst concentration on kobs, oxime ligation of citral with 1; settings: citral 30 µM, 1 100 µM
[2] = target: immobilized GFP (Aequorea victoria, UniProt P42212); test: Kinetic analysis of hydrazone-oxime exchange; settings: catalyst 100 mM, aminooxy fluorophore 5 1 mM
[3] = Kinetic analysis of oxime ligation between 2-pentanone and aminooxy-dansyl 1; settings: for kobs: 2-pentanone 5.0 mM, 1 150 µM; for kobs/kobs(aniline): vs 100 mM aniline
[4] = target: GFP-aldehyde 4a (Aequorea victoria, UniProt P42212); test: Kinetic analysis of protein labeling via oxime ligation; settings: catalyst 100 mM, 4a 10 µM, 1 50 µM
[5] = Approximate solubility in phosphate buffer; settings: for solubility: phosphate buffer, pH 7, aqueous buffer
[6] = target: Aldehyde-GFP 4a (Aequorea victoria, UniProt P42212); test: Immobilization of aldehyde-GFP 4a from crude cell lysate onto hydrazide beads; settings: catalyst 100 mM
[7] = Catalyst screening: oxime ligation of citral with aminooxy-dansyl 1; settings: catalyst 25 mM; for kobs / kobs/kobs(aniline) / t1/2: citral 50 µM; for kobs: aminooxy-dansyl 1 100 µM, PB pH 7.0, rt; for kobs/kobs(aniline) / t1/2: 1 100 µM; for catalytic efficiency compared with aniline: screening
[8] = system: DHFR^2 M174pAcF; test: PEGylation of ketone-containing protein with aminooxy-PEG 12; settings: catalyst 100 mM, protein 7 µM, aminooxy-PEG 5 mM, pH 7, rt
[9] = target: T1, aldehyde-CNTF 9 (Homo sapiens, UniProt P26441); test: Rate analysis of coupling between aldehyde-CNTF 9 and aminooxy 5; settings: catalyst 80 mM, 9 50 µM, 5 600 µM, 5 min
T1 sequence (P26441 1-200): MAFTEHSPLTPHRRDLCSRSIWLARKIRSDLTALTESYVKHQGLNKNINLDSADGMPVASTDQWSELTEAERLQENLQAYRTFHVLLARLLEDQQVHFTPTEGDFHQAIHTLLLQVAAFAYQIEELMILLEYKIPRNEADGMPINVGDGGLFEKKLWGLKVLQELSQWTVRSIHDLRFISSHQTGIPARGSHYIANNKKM
How it was run: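 Run at rt and started by adding aldehyde-bearing CNTF (stock 60 µM in 50 mM Tris-HCl, pH 7.5). Aliquots were taken every 5 min into SDS loading buffer and flash-frozen in liquid nitrogen. Samples were heated at 98 °C for 4 min, then analysed by SDS-PAGE.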

[10] = phosphate buffer (0.1 M), pH 7.0, rt

SMILES | kobs ([1]; catalyst 25 mM) [M⁻¹ s⁻¹] | kobs/[cat.] ([1]; catalyst 25 mM) [ms^−1 M^−2] | kobs ([1]; catalyst 35 mM) [M⁻¹ s⁻¹] | kobs/[cat.] ([1]; catalyst 35 mM) [ms^−1 M^−2] | kobs ([1]; catalyst 42 mM) [M⁻¹ s⁻¹] | kobs/[cat.] ([1]; catalyst 42 mM) [ms^−1 M^−2] | kobs/[cat.] ([1]; catalyst 50 mM) [ms^−1 M^−2] | Approximate Solubility [5, 10] | kobs [7] [M⁻¹ s⁻¹] | kobs/kobs(aniline) [7] | catalytic efficiency compared with aniline [7] | t1/2 [7] [min] | other results
Nc1ccccc1 [Aniline, aniline, reference compound] | 24.3 ± 0.2 | 0.97 | 33.5 ± 0.2 | 0.96 | 36.9 ± 0.3 | 0.88 | 0.97 | 100 mM | 24.4 ± 0.5 | – | – | – | kobs ([1]; catalyst 50 mM): 48.6 ± 0.2 M⁻¹ s⁻¹; kobs ([1]; catalyst 50 mM, listed as aniline): 48.9 M⁻¹ s⁻¹ and 48.6 M⁻¹ s⁻¹; kobs of immobilized protein release [2]: 0.0159 h⁻¹; kobs ([3]; catalyst 100 mM): 0.082 M⁻¹ s⁻¹ and 0.082 ± 0.0007 M⁻¹ s⁻¹; extent of reaction (labeling) in about 90 s [4]: < 7%; kobs [4]: 10.3 M⁻¹ s⁻¹; solubility ([5]; Approximate Solubility, phosphate buffer (0.1 M), pH 7.0, rt): ~100 mM (≈ 9310 µg/mL); time to complete immobilization [6]: less than 45 min; effect on PEGylation reaction rate [8]: did not have a significant effect on the reaction rate
Nc1cccc(O)c1 [m-Aminophenol, m-aminophenol] | – | – | – | – | – | – | – | – | 23.9 ± 0.5 | 0.98 | – | – | –
Nc1cccc(N)c1 [m-Phenylene-diamine, m-phenylenediamine] | 38.7 ± 0.1 | 1.55 | 58.3 ± 0.3 | 1.66 | 65.6 ± 0.6 | 1.56 | 1.56 | – | – | – | – | – | kobs ([1]; catalyst 50 mM, listed as mPDA): 78.2 ± 0.7 M⁻¹ s⁻¹; kobs ([3]; catalyst 100 mM, listed as mPDA): 0.20 ± 0.0016 M⁻¹ s⁻¹; kobs/kobs(aniline) ([3]; catalyst 100 mM): 2.41; kobs ([3]; catalyst 300 mM): 0.36 ± 0.0042 M⁻¹ s⁻¹; kobs/kobs(aniline) ([3]; catalyst 300 mM): 4.45; kobs ([3]; catalyst 500 mM): 0.73 ± 0.0071 M⁻¹ s⁻¹; kobs/kobs(aniline) ([3]; catalyst 500 mM): 8.89; kobs ([3]; catalyst 700 mM): 1.17 ± 0.013 M⁻¹ s⁻¹; kobs/kobs(aniline) ([3]; catalyst 700 mM): 14.3; kobs ([3]; catalyst 900 mM): 1.69 ± 0.022 M⁻¹ s⁻¹; kobs/kobs(aniline) ([3]; catalyst 900 mM): 20.7; extent of protein labeling (Coomassie gel) [9]: almost all of the protein was labeled
Nc1ccccc1C(=O)O [o-Aminobenzoic acid, o-aminobenzoic acid] | – | – | – | – | – | – | – | – | 24.8 ± 0.8 | 1.01 | equal to or less efficient than aniline | – | solubility [5]: > 2000 mM
Nc1ccccc1N [o-Phenylene-diamine, o-phenylenediamine] | – | – | – | – | – | – | – | very soluble (>1 M) | 18.1 ± 0.3 | 0.74 | equal to or less efficient than aniline | 7.47 | –
Nc1ccc(N)cc1 [p-Phenylene-diamine, p-phenylenediamine] | – | – | – | – | – | – | – | very soluble (>1 M) | 29.2 ± 0.7 | 1.20 | more efficient compared with aniline | 4.63 | –
